Assay results: ChEMBL document CHEMBL3352274, “Oxadiazoles and thiadiazoles: novel α-glucosidase inhibitors” (Bioorg Med Chem, 2014); call rule not given here

Assays:
[1] = Inhibition of alpha-glucosidase (unknown origin) using p-nitrophenyl-alpha-D-glucopyranoside substrate measured up to 30 mins by multiplate spectrophotometry; design: species or system Homo sapiens
Method in brief: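 Enzyme 0.2 U/mL in phosphate buffered saline, preincubated with test compounds at various concentrations, 15 min, 37 °C. Assay in 0.1 M phosphate buffer pH 6.8 at 37 °C. Triplicate reactions, acarbose as standard. % inhibition = 100 − (OD test/OD control) × 100. IC50 by enzyme kinetics fitting.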

[2] = target: Carbonic anhydrase 2 (Bos taurus) (UniProt P00921); assay: Inhibition of carbonic anhydrase 2 (unknown origin) using 4-NPA substrate after 15 mins by spectrophotometry
[3] = Non-competitive inhibition of alpha-glucosidase (unknown origin) by Lineweaver-Burk plot; design: species or system Homo sapiens
Method in brief: (§1)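 Mode of inhibition from Lineweaver–Burk plots (1/rate vs 1/substrate concentration) at varying inhibitor concentrations, tracking Km and Vmax. Ki from secondary re-plots of Lineweaver–Burk slopes vs inhibitor concentration and from Dixon plots (1/rate vs inhibitor concentration). Each point mean of three experiments.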

[4] = (§2) Inhibition of snake venom phosphodiesterase 1 using bis(p-nitrophenyl) phosphate substrate after 30 mins by spectrophotometry; design: species or system Serpentes
Method in brief: (§3)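 Assayed in 33 mM Tris–HCl buffer (pH 8.8) with 30 mM Mg-acetate as co-factor, 0.000742 U of enzyme and 0.33 mM substrate. After 30 min of incubation, activity was followed at 37 °C as p-nitrophenol release at 410 nm. Initial rates were taken as change in OD/min. All reactions were run in triplicate, with EDTA as positive control.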

Serpentes = assay: as §2; design: concentration or dose not given beside the values; method in brief: as §3
3T3 = assay: Cytotoxicity against […] 3T3 cells by MTT assay; conditions: Mus musculus, NIH3T3
[5] = Competitive inhibition of alpha-glucosidase (unknown origin) by Lineweaver-Burk plot; design: species or system Homo sapiens; method in brief: as §1

IC50 [1] | IC50 ([1]; read-out: IC50) [µM] | SMILES | also measured
Not Active |  | O=C(CSc1nnc(-c2cccnc2)o1)c1cc2ccccc2oc1=O | 
 | 74.2 | O=C(CSc1nnc(-c2ccccc2)o1)c1ccc(Cl)c(Cl)c1 | 
Not Active |  | O=C(CSc1nnc(-c2cccnc2)o1)c1cccc(F)c1 | 
Not Active |  | O=C(CSc1nnc(-c2ccccc2)o1)c1cccc(Cl)c1 | 
 | 51.8 | O=C(CSc1nnc(SCC(=O)c2ccc(-c3ccccc3)cc2)s1)c1ccc(-c2ccccc2)cc1 | 
Not Active |  | COc1ccc(C(=O)CSc2nnc(-c3ccccc3)o2)cc1 | 
 | 166 | O=C(CSc1nnc(SCC(=O)c2ccc(Br)cc2)s1)c1ccc(Br)cc1 | 
Not Active |  | O=C(CSc1nnc(-c2ccc(Cl)cc2)o1)c1cccc(Cl)c1 | 
 | 937 | C[C@H]1O[C@H](O[C@H]2[C@H](O)[C@@H](O)[C@@H](O[C@H]3[C@H](O)[C@@H](O)C(O)O[C@@H]3CO)O[C@@H]2CO)[C@H](O)[C@@H](O)[C@@H]1N[C@H]1C=C(CO)[C@@H](O)[C@H](O)[C@H]1O (some centres undefined) [ACARBOSE] | Ki [5]: 890 µM
Not Active |  | O=C(CSc1nnc(SCC(=O)c2ccc(Cl)c(Cl)c2)s1)c1ccc(Cl)c(Cl)c1 | 
 | 81.6 | COc1ccccc1C(=O)CSc1nnc(-c2ccc(Cl)cc2)o1 | 
Not Active |  | O=C(CSc1nnc(-c2ccc(Cl)cc2)o1)c1cc2ccccc2oc1=O | 
 | 125 | O=C(CSc1nnc(-c2cccnc2)o1)c1ccc(-c2ccccc2)cc1 | 
Not Active |  | O=C(CSc1nnc(SCC(=O)c2ccc([N+](=O)[O-])cc2)s1)c1ccc([N+](=O)[O-])cc1 | 
Not Active |  | O=C(CSc1nnc(-c2ccc(Cl)cc2)o1)c1ccc(Cl)cc1 | 
 | 112 | O=C(CSc1nnc(-c2ccccc2)o1)c1cccc(O)c1 | 
Not Active |  | COc1ccc(C(=O)CSc2nnc(SCC(=O)c3ccc(OC)cc3)s2)cc1 | 

IC50 [1] | IC50 ([1]; read-out: IC50) [µM] | SMILES | also measured
Not Active |  | O=C(CSc1nnc(-c2ccccc2)o1)c1ccc(Br)cc1 | 
 | 94.3 | COc1ccccc1C(=O)CSc1nnc(SCC(=O)c2ccccc2OC)s1 | 
Not Active |  | O=C(CSc1nnc(-c2cccnc2)o1)c1cccc(O)c1 | 
 | 184 | COc1cccc(C(=O)CSc2nnc(-c3ccccc3)o2)c1 | 
Not Active |  | O=C(CSc1nnc(-c2cccnc2)o1)c1ccc(Br)cc1 | 
Not Active |  | O=C(CSc1nnc(-c2ccccc2)o1)c1cccc(F)c1 | 
Not Active |  | O=C(CSc1nnc(-c2ccc(Cl)cc2)o1)c1ccc(-c2ccccc2)cc1 | 
Not Active |  | COc1ccc(C(=O)CSc2nnc(-c3ccc(OCc4ccccc4)cc3)o2)cc1 | 
Not Active |  | O=C(CSc1nnc(-c2ccccc2)o1)c1ccc(Cl)cc1 | 
Not Active |  | COc1cccc(C(=O)CSc2nnc(-c3ccc(Cl)cc3)o2)c1 | 
Not Active |  | O=C(CSc1nnc(SCC(=O)c2ccc(Cl)cc2)s1)c1ccc(Cl)cc1 | 
 | 49.1 | O=C(CSc1nnc(-c2ccc(Cl)cc2)o1)c1cccc(F)c1 | 
 | 24.6 | O=C(CSc1nnc(SCC(=O)c2cccc(F)c2)s1)c1cccc(F)c1 | 
Not Active |  | O=C(CSc1nnc(-c2cccnc2)o1)c1ccc([N+](=O)[O-])cc1 | 
Not Active |  | COc1ccc(C(=O)CSc2nnc(-c3ccc(Cl)cc3)o2)cc1 | 
Not Active |  | O=C(CSc1nnc(-c2cccnc2)o1)c1ccc(Cl)cc1 | 

SMILES | IC50 [1] | IC50 ([1]; read-out: IC50) [µM] | also measured
O=C(CSc1nnc(-c2ccc(OCc3ccccc3)cc2)o1)c1cccc(O)c1 |  | 17.9 | IC50 [2]: Not Active; inhibition [2]: 48.2%; Ki [3]: 11.2 µM; IC50 [4]: Not Active; inhibition (Serpentes): 1.8%; IC50 (3T3): > 30 µM
COc1ccccc1C(=O)CSc1nnc(-c2ccc(OCc3ccccc3)cc2)o1 |  | 11.8 | IC50 [2]: Not Active; inhibition [2]: 33%; Ki [3]: 4.36 µM; IC50 [4]: Not Active; inhibition (Serpentes): 8.5%; IC50 (3T3): > 30 µM
O=C(CSc1nnc(-c2ccc(Cl)cc2)o1)c1cccc(O)c1 |  | 24.1 | IC50 [2]: Not Active; inhibition [2]: 9%; Ki [3]: 12 µM; IC50 [4]: Not Active; inhibition (Serpentes): 26%; IC50 (3T3): > 30 µM
O=C(CSc1nnc(SCC(=O)c2ccccc2)s1)c1ccccc1 |  | 10.8 | IC50 [2]: Not Active; inhibition [2]: 33.8%; IC50 [4]: Not Active; inhibition (Serpentes): 12.3%; Ki [5]: 6 µM; IC50 (3T3): > 30 µM
O=C(CSc1nnc(SCC(=O)c2cccc(O)c2)s1)c1cccc(O)c1 |  | 20.4 | IC50 [2]: Not Active; inhibition [2]: 42.9%; Ki [3]: 14.3 µM; IC50 [4]: Not Active; inhibition (Serpentes): 4.6%; IC50 (3T3): > 30 µM
